# Only some compounds are listed: those with a hit (about 4.5% of all), similar ones and a draw of the others.
# RGS4 act: potentiators or activators of RGS4 | HEK293 M3R/inducible RGS4, carbachol calcium flux Fluo4; stronger effect = lower value | 310,000 compounds, 0.92% hits | AID 463111 | B-score at 10 µM;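 active = B-score of the integrated calcium signal more than 4 SD below the library mean, with starting fluorescence not abnormally high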;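 note: negative B-score means reduced calcium response which marks RGS4 activation or potentiation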
#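 Reagent: ECmax carbachol challenge; Test system: M3R-expressing HEK293 line, RGS4 induced by doxycycline; Schedule: overnight RGS4 induction, 30 min dye load 37 °C, 20 min compound RT; Detection: calcium dye Fluo4 fluorescence; Read-out: Agonist-evoked peak-minus-minimum fluorescence over baseline, integrated ratio, B score.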
# MrgX1 ag: human MrgX1 receptor agonism, primary screen; Q96LB2; AID 588627; 310,000 compounds, 0.44% hits; MrgX1-HEK293 cells, Fluo-4 calcium fluorescence, agonist mode; stronger effect = higher value; B-score at 10 µM;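 active = calcium response B-score plate-corrected fluorescence ratio at least 3 library SD, with starting fluorescence B-score inside 5 SD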
#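 Material: MrgX1-expressing HEK293 cells; input: 15,000 cells per well; doses: test compound given as first of three sequential additions; schedule: overnight plating before 1 h dye loading; technique: Fluo-4 NW calcium-flux fluorescence, kinetic read; evaluation: baseline-normalised fluorescence change ratio, B-scored; control set: plate-wise positive and negative controls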
# MrgX1 antagonist: blocks BAM8-22 activation of human MrgX1 receptor; Q96LB2; MRGX1-HEK293 calcium flux, Fluo-4, BAM8-22 antagonism; stronger effect = lower value; B-score at 10 µM; 310,000 compounds, 1.3% hits;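 active = calcium-response B-score plate-corrected more than 3 library SD below zero, starting fluorescence within 5 deviations, no agonist response on first addition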;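 note: peak minus trough fluorescence over baseline after final BAM8-22 challenge near maximal dose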
# RGS4 inh: human RGS4 inhibition. P49798. HEK293 M3R/RGS4 inducible, Fluo-4 calcium flux; stronger effect = higher value; triggered by carbachol at its EC20. B-score at 10 µM. 310,000 compounds, 0.45% hits. AID 463165;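 active = B-score, a plate-corrected calcium signal, over three deviations above library mean, with baseline fluorescence within five deviations of library mean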;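 note: RGS4 expression induced by doxycycline in cells with stable M3 receptor; B-score is computed from the integrated fluorescence ratio over baseline after carbachol; higher B-score means a larger calcium signal and so more RGS4 inhibition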
# Target sequence (P49798 whole entry, looked up): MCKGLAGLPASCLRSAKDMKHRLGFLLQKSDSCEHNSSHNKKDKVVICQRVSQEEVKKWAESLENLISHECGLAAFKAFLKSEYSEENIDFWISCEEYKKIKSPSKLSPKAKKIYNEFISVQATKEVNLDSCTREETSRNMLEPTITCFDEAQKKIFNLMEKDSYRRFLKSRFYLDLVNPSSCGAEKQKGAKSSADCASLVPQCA
# MrgX1 PAM: allosterically activates human MrgX1 receptor signaling; MrgX1-HEK293, Fluo-4 calcium flux, FDSS; stronger effect = higher value; AID 588675; B-score at 10 µM; 310,000 compounds, 0.63% hits; Q96LB2;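 active = plate-corrected calcium response at least 3 library SD above typical, normal starting fluorescence, not activating the receptor alone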;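 note: compound read alongside a low EC10 to EC30 dose of BAM8-22 agonist; peak minus trough fluorescence over baseline measured at the second addition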
# PHOSPHO1 block: PHOSPHO1 (human) inhibition | Q8TCT1 | recombinant PHOSPHO1, absorbance phosphatase assay | inhibition, % at 13.3 µM | 290,000 compounds, 1.1% hits; in the data active = inhibition above about 60%
# Target sequence (Q8TCT1 whole entry, looked up): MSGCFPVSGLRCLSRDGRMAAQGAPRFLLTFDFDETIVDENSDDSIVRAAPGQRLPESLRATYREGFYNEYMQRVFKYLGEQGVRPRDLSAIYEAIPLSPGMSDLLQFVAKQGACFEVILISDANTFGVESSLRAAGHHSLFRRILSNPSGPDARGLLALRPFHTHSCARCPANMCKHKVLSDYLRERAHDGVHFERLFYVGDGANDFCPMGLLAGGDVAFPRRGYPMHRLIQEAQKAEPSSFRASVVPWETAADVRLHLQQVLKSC
# RGS4 block valid: RGS4 inhibitor validation | shares compounds with RGS4 inh | HEK293 M3R/RGS4, carbachol calcium Fluo-4 fluorescence; carbachol added at its EC20; 0 = buffer wells, 100 = carbachol control | calcium response, % at 10 µM | 1,700 compounds, 65% hits | AID 492999;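 active = duplicate-averaged calcium response above the buffer-only control mean plus 5 SD of those controls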;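 note: integrated fluorescence ratio F max minus min over baseline F0; higher response in RGS4-induced cells means RGS4 inhibition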
# RGS4 uninduced: counter-screen for RGS4 inhibitors: effect in non-induced cells. shares compounds with RGS4 inh. HEK293 M3R non-induced, carbachol calcium Fluo-4; submaximal (EC20) carbachol stimulus; buffer wells 0%, carbachol control wells 100%. activity (percent), % at 10 µM. 1,900 compounds, 20% hits. AID 493000; call rule not given here;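 note: RGS4 induction absent so cells express M3R without RGS4; higher means more calcium signal and flags a non-specific hit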
# RGS4 inh ctr2: second RGS4 inhibitor counter-screen in uninduced cells lacking carbachol; HEK293 M3R/RGS4 non-induced, Fluo-4 calcium, no carbachol; normalised: buffer wells 0%, carbachol wells 100%; 1,900 compounds, 22% hits; shares compounds with RGS4 inh; AID 493001; calcium response (agonist-mode artifact), % at 10 µM;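 active = duplicate-averaged calcium rise in uninduced cells above buffer wells' mean plus 5 SD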
# Numbers stand for hits; 0 = inactive; - = not tested or not shown.
SMILES,RGS4 act,MrgX1 ag,MrgX1 antagonist,RGS4 inh,MrgX1 PAM,PHOSPHO1 block,RGS4 block valid,RGS4 uninduced,RGS4 inh ctr2
Cc1cc(C)cc(NC2=NCC(=O)N2Cc2ccccc2)c1,0,0,0,5.35,0,0,0,0,0
Cc1ccc(C(=O)C(C)OC(=O)c2ccccc2[N+](=O)[O-])cc1 (stereo not drawn),0,0,0,0,0,0,-,-,-
COc1ccc(C(=O)C2C(c3ccc(-c4ccccc4[N+](=O)[O-])o3)NC(=O)NC2(O)C(F)(F)F)cc1 (stereo not drawn),0,0,0,0,0,0,0,0,0
O=C(Nc1ccc(Cl)cc1)N1CCCC(Cn2cccc2)C1 (stereo not drawn),0,0,0,0,0,0,-,-,-
Cc1nnc(SCCn2c(Br)nc3c2c(=O)n(C)c(=O)n3C)s1,0,0,0,0,0,0,-,-,-
O=[N+]([O-])c1ccc(O)c(C=Nc2ccc3c(c2)OCCO3)c1,0,0,0,0,0,0,-,-,-
CCOc1cccc(-c2c(C(=O)N/N=C/c3ccncc3)nnn2-c2nonc2N)c1,0,0,0,0,0,0,0,0,0
O=C(O)CSc1nc(-c2ccc(Cl)cc2)nc2c1oc1ccccc12,0,0,0,4.8,0,0,9.0%,0,7.0%
CCN(CC)C(=O)CSc1nc2cc3c(cc2c(=O)n1CCCCCC(=O)NCc1ccc(OC)cc1)OCO3,0,0,0,0,0,0,-,-,-
Cc1ccccc1OCC(=O)OCC(=O)NCC1CCCO1 (stereo not drawn),0,0,0,0,0,0,-,-,-
COc1ccc2[nH]cc(CCNC(C)=O)c2c1,0,0,0,0,0,-,-,-,-
O=C(Cn1cc(C(F)(F)F)ccc1=O)N/N=C/c1ccc(F)cc1,0,0,0,0,0,0,-,-,-
COC(=O)[C@@H]1C[C@H]2CC[C@H](O)C[C@H]2N1Cc1ccc(C(F)(F)F)cc1,0,0,0,0,0,0,-,-,-
CC(=O)c1cccc(NC(=O)c2nc(-c3ccccc3)oc2C)c1,0,0,0,0,0,0,-,-,-
COc1ccc(OC)c(S(=O)(=O)N2CCC(C(=O)N3CCCC3)CC2)c1,0,0,0,0,0,0,-,-,-
COc1ccc(-n2c(SCC#N)nnc2-c2ccc(NS(=O)(=O)c3ccc(C)cc3)cc2)cc1,0,0,0,7.2,0,0,13%,0,0
COc1ccc(Nc2nc(NC(C)(C)C)nc(N3CCCC3)n2)c(OC)c1,0,0,0,0,0,0,0,0,0
O=C(CSc1nc2ccccc2[nH]1)Nc1nc(-c2cccc(Br)c2)cs1,0,0,0,7.7,0,0,16%,0,0
CC(=O)NC(Cc1ccc(O)cc1)C(=O)NN (stereo not drawn),0,0,0,0,0,0,-,-,-
COc1ccc2cc(-c3[nH]ncc3CN3CCCC3c3nonc3C)ccc2c1 (stereo not drawn),0,0,0,0,0,0,-,-,-
COc1ccc(C(=O)CSc2nnc(-c3cnccn3)n2Cc2ccco2)cc1,0,0,0,0,0,0,-,-,-
COc1ccc(-c2nn(-c3ccccc3)cc2/C=C(\CC(=O)O)c2nc3ccccc3s2)cc1OC,0,0,0,6.2,0,0,7.5%,0,0
CCCCNC(=O)CSc1nc2ccc(N3CCOCC3)cc2c(=O)n1Cc1ccc(OC)cc1,-,-,-,-,-,0,-,-,-
Cc1[nH]n(-c2ncc(-c3ccccc3)s2)c(=O)c1C(c1ccc(Cl)cc1)C(C#N)C#N (stereo not drawn),0,0,-5.32,13.7,0,0,70.5%,0,52.5%
COc1ccc(C2/C(=C(\O)c3ccc4c(c3)CC(C)O4)C(=O)C(=O)N2Cc2cccnc2)c(OC)c1 (stereo not drawn),0,0,0,0,0,0,-,-,-
SMILES,RGS4 act,MrgX1 ag,MrgX1 antagonist,RGS4 inh,MrgX1 PAM,PHOSPHO1 block,RGS4 block valid,RGS4 uninduced,RGS4 inh ctr2
CCN(CC)S(=O)(=O)c1ccc(N2CCN(S(=O)(=O)c3ccccc3)CC2)nc1,0,-,-,0,-,0,-,-,-
CC(C)Cc1nnc(NC(=O)c2cc(-c3ccncc3)nc3ccccc23)s1,0,0,0,0,0,0,-,0,0
Cc1ccc(C2OC(=O)C=C2c2ccccc2)cc1 (stereo not drawn),0,0,0,0,0,-,-,-,-
COc1cccc(NS(=O)(=O)c2c(C(=O)N3CCCCCC3)c(C)n(C)c2C)c1,0,0,0,0,0,0,-,-,-
CCOC(=O)c1sc(NC(=O)CSc2nnnn2-c2ccccc2)nc1C,0,0,0,0,0,0,-,-,-
O=C(Nc1ccc(C(=O)O)cc1)Nc1ccc(F)cc1F,0,0,0,0,0,0,-,-,-
COc1ccc(CCN(C)C(=O)CCCN2C(=O)c3cccc4cccc(c34)C2=O)cc1OC,0,0,0,0,0,0,-,-,-
CCOC(=O)c1cc(C)nc(Sc2ccc(C)cc2)c1C#N,0,0,0,0,0,0,-,-,-
COc1ccc(Cl)cc1NC(=O)c1nnn(CC(=O)Nc2cc(C)cc(C)c2)c1N,0,0,0,0,0,0,-,-,-
CC1CCN(c2nc(-c3cccnc3)nc3scc(-c4ccccc4)c23)CC1,0,0,0,0,0,0,-,-,-
Cc1sc2nc(-c3cccs3)oc(=O)c2c1C,0,0,0,0,0,0,-,-,-
COc1cccc(/C=N/NC(=O)CNC(=O)c2ccc(S(=O)(=O)N3CCCC3)cc2)c1OC,0,0,0,0,0,0,-,-,-
NS(=O)(=O)c1ccc(CCNS(=O)(=O)c2ccc(Cl)nc2)cc1,0,0,0,0,0,0,-,-,-
CCOC(=O)[C@@H]1[C@H]2COc3ccccc3[C@H]2N2C(=O)N(c3ccc(C(F)(F)F)cc3)C(=O)[C@]12C,0,0,0,0,0,0,0,0,0
CSc1ccccc1OCc1cc(C(=O)N(C)Cc2ccncn2)no1,0,0,0,0,0,0,-,-,-
CCc1nnc(NS(=O)(=O)c2ccc(N=Cc3c(C)[nH]n(-c4cccc(Cl)c4)c3=O)cc2)s1,0,0,0,0,0,0,-,-,-
CC(CC12CC3CC(CC(C3)C1)C2)NCc1ccccc1O (stereo not drawn),0,0,0,0,0,0,-,-,-
CCOC(=O)C1=NN(C(=O)Cc2ccccc2)C(O)(c2ccc(Cl)cc2)C1 (stereo not drawn),0,0,0,0,0,0,-,-,-
O=S(=O)(c1ccccc1)c1nc(-c2ccccc2)oc1NCc1cccnc1,0,0,0,0,0,0,-,-,-
CCCCn1c(SCC(=O)NCc2ccco2)nc2ccc(N3CCOCC3)cc2c1=O,0,0,0,5,0,0,0,0,0
COC(=O)C1=C(C)N(C)C(=O)NC1c1ccc(C)cc1 (stereo not drawn),0,0,0,0,0,0,-,-,-

# Screening data from PubChem.
